Source: ChEMBL document CHEMBL4480406, “Discovery of an SSTR2-Targeting Maytansinoid Conjugate (PEN-221) with Potent Activity in Vitro and in Vivo” (J Med Chem, 2019)
pIC50, pKi: −log10 of the molar value. Where a SMILES comes first, the peptide text is derived from it. [ ]: non-standard residue; d: D form. The star is where a group is joined. Dolaproine = CO[C@@H]([C@@H]1CCCN1)[C@@H](C)C(=O)O; Dil = CC[C@H](C)[C@H](NC)[C@@H](CC(=O)O)OC; X1 = C[C@@H](N*)[C@@H](O)c1ccccc1; NMeV = CN[C@H](C(=O)O)C(C)C

Legend:
[1] = Drug uptake in tumor of CrTac:NCr-Foxn1nu mouse xenografted with human NCI-H69 cells assessed as DM1 level at 1 mg/kg, iv measured after 24 hrs by LC-MS/MS analysis relative to DM1 alone; format: ADME, organism-based, Neoplasm; details: in vivo
Method in brief: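 NCI-H69 subcutaneous tumors of 250-600 mm3 in nude mice, groups of 3, dosed i.v. Free DM1 was given in 10% propylene glycol/WFI, conjugates in 10% propylene glycol/5 mM citrate pH 4. Tumors were excised at 24 h and homogenized 1:4 (w/v) in 0.1 M ammonium bicarbonate pH 8.0. Homogenate was reduced with TCEP in acetonitrile (15 min, 37 °C), capped with 0.2 M NEM (15 min, 37 °C), and DM1-NEM quantified by LC-MS/MS against standards in blank tumor homogenate. Values were normalized to DM1 dose.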

NCI-H524 [2] = test: Cytotoxicity in human NCI-H524 cells pre-incubated for 2 hrs followed by compound wash out and subsequently incubated for 70 hrs by Cell Titer Glo assay; format: functional, cell-based
Method in brief: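 Cells were then spun, washed with fresh medium, resuspended and grown a further 70 h. Proliferation was read by CellTiter-Glo luminescence, and % inhibition calculated relative to vehicle. IC50 came from a four-parameter nonlinear fit.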

NCI-H524 [3] = test: Cytotoxicity in human NCI-H524 cells pre-incubated for 2 hrs in presence of 100 uM octreotide followed by compound wash out and subsequently incubated for 70 hrs by Cell Titer Glo assay; format: functional, cell-based
Method in brief: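 Octreotide receptor-blockade variant: NCI-H524 cells (5,000/well) were pretreated with octreotide acetate for 30 min, then given compound for 2 h in a ten-point three-fold series.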

[4] = target: Somatostatin receptor type 2 (Homo sapiens, UniProt P30874); test: Displacement of [125I]somatostatin from human SSTR2 expressed in CHO-K1 cell membranes after 240 mins
Sequence of Somatostatin receptor type 2 (P30874 whole entry): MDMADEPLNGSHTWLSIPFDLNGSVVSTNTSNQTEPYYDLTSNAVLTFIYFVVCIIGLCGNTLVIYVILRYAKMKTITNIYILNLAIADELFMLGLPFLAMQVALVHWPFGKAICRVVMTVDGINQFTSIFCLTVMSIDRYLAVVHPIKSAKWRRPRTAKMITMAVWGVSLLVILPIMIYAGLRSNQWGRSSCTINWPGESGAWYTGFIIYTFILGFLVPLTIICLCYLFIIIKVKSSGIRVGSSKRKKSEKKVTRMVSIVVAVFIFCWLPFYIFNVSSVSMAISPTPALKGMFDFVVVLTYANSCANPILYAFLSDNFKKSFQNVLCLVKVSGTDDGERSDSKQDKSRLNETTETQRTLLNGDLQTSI
Method in brief: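 Membranes from CHO-K1 cells stably expressing human SSTR2, prepared in modified HEPES pH 7.4. Nonspecific binding was defined with 1 µM somatostatin. Bound ligand was measured by filtration, 3 washes and counting. Six test concentrations were run, top 10 nM, in five-fold dilutions.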

Structure (SMILES) | Drug uptake [1] | pIC50 (NCI-H524 [2]) | pIC50 (NCI-H524 [3]) | pKi [4]
COc1cc2cc(c1Cl)N(C)C(=O)C[C@H](OC(=O)[C@H](C)N(C)C(=O)CCSSCCOc1ccc(C[C@@H](N)C(=O)N[C@H]3CSSC[C@@H](C(=O)N[C@H](C(=O)O)[C@@H](C)O)NC(=O)[C@H]([C@@H](C)O)NC(=O)[C@H](CCCCN)NC(=O)[C@@H](Cc4c[nH]c5ccccc45)NC(=O)[C@H](Cc4ccc(O)cc4)NC3=O)cc1)[C@@]1(C)O[C@H]1[C@H](C)[C@@H]1C[C@@](O)(NC(=O)O1)[C@H](OC)/C=C/C=C(\C)C2 | Active | 7.82 | 6.70 | 10.82
COc1cc2cc(c1Cl)N(C)C(=O)C[C@H](OC(=O)[C@H](C)N(C)C(=O)CCSSCCNC(=O)[C@@H](NC(=O)[C@@H]1CSSC[C@H](NC(=O)[C@H](N)Cc3ccccc3)C(=O)N[C@@H](Cc3ccc(O)cc3)C(=O)N[C@H](Cc3c[nH]c4ccccc34)C(=O)N[C@@H](CCCCN)C(=O)N[C@@H]([C@@H](C)O)C(=O)N1)[C@@H](C)O)[C@@]1(C)O[C@H]1[C@H](C)[C@@H]1C[C@@](O)(NC(=O)O1)[C@H](OC)/C=C/C=C(\C)C2 | Active | 7.36 | 6.28 | –
COc1cc2cc(c1Cl)N(C)C(=O)C[C@H](OC(=O)[C@H](C)N(C)C(=O)CCSSC[C@@H](CO)NC(=O)[C@@H]1CSSC[C@H](NC(=O)[C@H](N)Cc3ccccc3)C(=O)N[C@@H](Cc3ccc(O)cc3)C(=O)N[C@H](Cc3c[nH]c4ccccc34)C(=O)N[C@@H](CCCCN)C(=O)N[C@@H]([C@@H](C)O)C(=O)N1)[C@@]1(C)O[C@H]1[C@H](C)[C@@H]1C[C@@](O)(NC(=O)O1)[C@H](OC)/C=C/C=C(\C)C2 | – | 7.38 | 5.86 | 10.74
CO[C@H]1C(=O)[C@]2(C)[C@@H](OC)C[C@H]3OC[C@@]3(OC(C)=O)[C@H]2[C@H](OC(=O)c2ccccc2)[C@]2(O)C[C@H](OC(=O)[C@H](O)[C@@H](NC(=O)OC(C)(C)C)c3ccccc3)C(C)=C1C2(C)C [CABAZITAXEL] | – | 9.59 | – | –
COc1cc2cc(c1Cl)N(C)C(=O)C[C@H](OC(=O)[C@H](C)N(C)C(=O)CCS)[C@@]1(C)O[C@H]1[C@H](C)[C@@H]1C[C@@](O)(NC(=O)O1)[C@H](OC)/C=C/C=C(\C)C2 | – | 7.96 | – | –
COc1cc2cc(c1Cl)N(C)C(=O)C[C@H](OC(=O)[C@H](C)N(C)C(=O)CCSC1CC(=O)N(CCCNC(=O)CNC(=O)[C@H](CC(C)C)NC(=O)[C@H](Cc3ccccc3)NC(=O)CNC(=O)CCCCCN3C(=O)CC(SCCCN[C@H](Cc4ccccc4)C(=O)N[C@H]4CSSC[C@@H](C(=O)N[C@H](CO)[C@@H](C)O)NC(=O)[C@H]([C@@H](C)O)NC(=O)[C@H](CCCCN)NC(=O)[C@@H](Cc5c[nH]c6ccccc56)NC(=O)[C@H](Cc5ccccc5)NC4=O)C3=O)C1=O)[C@@]1(C)O[C@H]1[C@H](C)[C@@H]1C[C@@](O)(NC(=O)O1)[C@H](OC)/C=C/C=C(\C)C2 (some centres not stated) | – | 7.12 | 6.69 | 9.85
COc1cc2cc(c1Cl)N(C)C(=O)C[C@H](OC(=O)[C@H](C)N(C)C(=O)CCSSC[C@H](NC(=O)[C@@H]1CSSC[C@H](NC(=O)[C@H](N)Cc3ccccc3)C(=O)N[C@@H](Cc3ccc(O)cc3)C(=O)N[C@H](Cc3c[nH]c4ccccc34)C(=O)N[C@@H](CCCCN)C(=O)N[C@@H]([C@@H](C)O)C(=O)N1)C(=O)O)[C@@]1(C)O[C@H]1[C@H](C)[C@@H]1C[C@@](O)(NC(=O)O1)[C@H](OC)/C=C/C=C(\C)C2 | – | 6.74 | 5.80 | 10.89
COc1cc2cc(c1Cl)N(C)C(=O)C[C@H](OC(=O)[C@H](C)N(C)C(=O)CCSSCCCN[C@H](Cc1ccccc1)C(=O)N[C@H]1CSSC[C@@H](C(=O)N[C@H](CO)[C@@H](C)O)NC(=O)[C@H]([C@@H](C)O)NC(=O)[C@H](CCCCN)NC(=O)[C@@H](Cc3c[nH]c4ccccc34)NC(=O)[C@H](Cc3ccccc3)NC1=O)[C@@]1(C)O[C@H]1[C@H](C)[C@@H]1C[C@@](O)(NC(=O)O1)[C@H](OC)/C=C/C=C(\C)C2 | Active | 7.52 | 6.66 | 9.92
COc1cc2cc(c1Cl)N(C)C(=O)C[C@H](OC(=O)[C@H](C)N(C)C(=O)CCSC1CC(=O)N(CC(=O)NC[C@H](NC(=O)[C@@H]3CSSC[C@H](NC(=O)[C@H](N)Cc4ccccc4)C(=O)N[C@@H](Cc4ccc(O)cc4)C(=O)N[C@H](Cc4c[nH]c5ccccc45)C(=O)N[C@@H](CCCCN)C(=O)N[C@@H]([C@@H](C)O)C(=O)N3)C(N)=O)C1=O)[C@@]1(C)O[C@H]1[C@H](C)[C@@H]1C[C@@](O)(NC(=O)O1)[C@H](OC)/C=C/C=C(\C)C2 (some centres not stated) | – | 7.04 | 5.60 | 9.85
COc1cc2cc(c1Cl)N(C)C(=O)C[C@H](OC(=O)[C@H](C)N(C)C(=O)CCSSCCNC(=O)[C@@H]1CSSC[C@H](NC(=O)[C@H](N)Cc3ccccc3)C(=O)N[C@@H](Cc3ccc(O)cc3)C(=O)N[C@H](Cc3c[nH]c4ccccc34)C(=O)N[C@@H](CCCCN)C(=O)N[C@@H]([C@@H](C)O)C(=O)N1)[C@@]1(C)O[C@H]1[C@H](C)[C@@H]1C[C@@](O)(NC(=O)O1)[C@H](OC)/C=C/C=C(\C)C2 | – | 8.00 | 6.16 | 10.21
CO[C@H]1C(=O)[C@]2(C)[C@@H](OC)C[C@H]3OC[C@@]3(OC(C)=O)[C@H]2[C@H](OC(=O)c2ccccc2)[C@]2(O)C[C@H](OC(=O)[C@H](OC(=O)OCCSSCCCN[C@H](Cc3ccccc3)C(=O)N[C@H]3CSSC[C@@H](C(=O)N[C@H](CO)[C@@H](C)O)NC(=O)[C@H]([C@@H](C)O)NC(=O)[C@H](CCCCN)NC(=O)[C@@H](Cc4c[nH]c5ccccc45)NC(=O)[C@H](Cc4ccccc4)NC3=O)[C@@H](NC(=O)OC(C)(C)C)c3ccccc3)C(C)=C1C2(C)C | – | 6.82 | 6.80 | 9.11
CC[C@H](C)[C@@H]([C@@H](CC(=O)N1CCC[C@H]1[C@H](OC)[C@@H](C)C(=O)N[C@H](C)[C@@H](O)c1ccccc1)OC)N(C)C(=O)[C@@H](NC(=O)[C@H](C(C)C)N(C)C(=O)OCCSSC[C@H](NC(=O)[C@@H]1CSSC[C@H](NC(=O)[C@H](N)Cc2ccccc2)C(=O)N[C@@H](Cc2ccc(O)cc2)C(=O)N[C@H](Cc2c[nH]c3ccccc23)C(=O)N[C@@H](CCCCN)C(=O)N[C@@H]([C@@H](C)O)C(=O)N1)C(N)=O)C(C)C | – | 5.90 | 5.85 | 9.74
COc1cc2cc(c1Cl)N(C)C(=O)C[C@H](OC(=O)[C@H](C)N(C)C(=O)CCSSCCC(=O)NCCCC[C@H]1C(=O)N[C@@H](Cc3ccc(O)cc3)C(=O)N[C@H](Cc3c[nH]c4ccccc34)C(=O)N[C@@H](CCCCN)C(=O)N[C@@H]([C@@H](C)O)C(=O)N[C@@H](Cc3ccccc3)C(=O)N1C)[C@@]1(C)O[C@H]1[C@H](C)[C@@H]1C[C@@](O)(NC(=O)O1)[C@H](OC)/C=C/C=C(\C)C2 | – | 7.22 | 6.06 | 10.00
COc1cc2cc(c1Cl)N(C)C(=O)C[C@H](OC(=O)[C@H](C)N(C)C(=O)CCC(C)(C)SSC[C@H](NC(=O)[C@@H]1CSSC[C@H](NC(=O)[C@H](N)Cc3ccccc3)C(=O)N[C@@H](Cc3ccc(O)cc3)C(=O)N[C@H](Cc3c[nH]c4ccccc34)C(=O)N[C@@H](CCCCN)C(=O)N[C@@H]([C@@H](C)O)C(=O)N1)C(N)=O)[C@@]1(C)O[C@H]1[C@H](C)[C@@H]1C[C@@](O)(NC(=O)O1)[C@H](OC)/C=C/C=C(\C)C2 | – | 7.57 | 6.24 | 10.12
CC[C@H](C)[C@@H]([C@@H](CC(=O)N1CCC[C@H]1[C@H](OC)[C@@H](C)C(=O)N[C@H](C)[C@@H](O)c1ccccc1)OC)N(C)C(=O)[C@@H](NC(=O)[C@@H](NC)C(C)C)C(C)C (H-[NMeV]V[Dil][Dolaproine]-X1) | – | 8.43 | – | –
COc1cc2cc(c1Cl)N(C)C(=O)C[C@H](OC(=O)[C@H](C)N(C)C(=O)CCSSCCCN[C@H](Cc1ccccc1)C(=O)N[C@H]1CSSC[C@@H](C(=O)N[C@H](C(=O)O)[C@@H](C)O)NC(=O)[C@H]([C@@H](C)O)NC(=O)[C@H](CCCCN)NC(=O)[C@@H](Cc3c[nH]c4ccccc34)NC(=O)[C@H](Cc3ccc(O)cc3)NC1=O)[C@@]1(C)O[C@H]1[C@H](C)[C@@H]1C[C@@](O)(NC(=O)O1)[C@H](OC)/C=C/C=C(\C)C2 | Active | 7.72 | 6.12 | –
CC[C@H](C)[C@@H]([C@@H](CC(=O)N1CCC[C@H]1[C@H](OC)[C@@H](C)C(=O)N[C@H](C)[C@@H](O)c1ccccc1)OC)N(C)C(=O)[C@@H](NC(=O)[C@H](C(C)C)N(C)C(=O)OCCSSCCCN[C@H](Cc1ccccc1)C(=O)N[C@H]1CSSC[C@@H](C(=O)N[C@H](CO)[C@@H](C)O)NC(=O)[C@H]([C@@H](C)O)NC(=O)[C@H](CCCCN)NC(=O)[C@@H](Cc2c[nH]c3ccccc23)NC(=O)[C@H](Cc2ccccc2)NC1=O)C(C)C | – | 5.83 | 6.25 | 9.59
